Results reported in ChEMBL document CHEMBL1250500, “E-2-[3-(3,4-dichlorophenyl)-1-oxo-2-propenyl]-3-methylquinoxaline-1,4-dioxide: a lead antitubercular agent which alters mitochondrial respiration in rat liver” (Eur J Med Chem, 2010).
The source made the active and inactive calls. The calls are words filed in the database; no cut-off is given here.

What follows are molecules tested on Mycobacterium tuberculosis (assay: Antitubercular activity against Mycobacterium tuberculosis H37Rv ATCC 27294 by microplate alamar blue assay).
Format: functional, organism-based
How it was run: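 Broth microdilution in BACTEC 12B medium, with Alamar Blue read-out.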

SMILES | IC50 [µM] | IC90 [µM]
Cc1c(C(=O)/C=C/c2ccc3c(c2)OCO3)[n+]([O-])c2ccccc2[n+]1[O-] | 19.7 | 35.8
Cc1c(C(=O)/C=C/c2ccc(Br)cc2)[n+]([O-])c2ccccc2[n+]1[O-] | 3.71 | > 250
COc1ccc(/C=C/C(=O)c2c(C)[n+]([O-])c3ccccc3[n+]2[O-])cc1OC | 9.15 | 17.2
COc1ccc(/C=C/C(=O)c2c(C)[n+]([O-])c3ccccc3[n+]2[O-])cc1 | 23.1 | 40.2
CC(=O)c1c(C)[n+]([O-])c2ccccc2[n+]1[O-] [MEQUINDOX] | 6.83 | 7.89
Cc1c(C(=O)/C=C/c2ccccc2)[n+]([O-])c2ccccc2[n+]1[O-] | 3.88 | 6.12
Cc1c(C(=O)/C=C/c2ccc([N+](=O)[O-])cc2)[n+]([O-])c2ccccc2[n+]1[O-] | > 250 | > 250
Cc1ccc(/C=C/C(=O)c2c(C)[n+]([O-])c3ccccc3[n+]2[O-])cc1 | 5.58 | 9.44
COc1cc(/C=C/C(=O)c2c(C)[n+]([O-])c3ccccc3[n+]2[O-])cc(OC)c1OC | 6.88 | 11.9
Cc1c(C(=O)/C=C/c2ccc(Cl)c(Cl)c2)[n+]([O-])c2ccccc2[n+]1[O-] | 1.03 | 1.53
Cc1c(C(=O)/C=C/c2ccc(Cl)cc2)[n+]([O-])c2ccccc2[n+]1[O-] | 2.64 | 4.12
Cc1c(C(=O)/C=C/c2cccc([N+](=O)[O-])c2)[n+]([O-])c2ccccc2[n+]1[O-] | 2.18 | 2.39
Cc1c(C(=O)/C=C/c2ccc(F)cc2)[n+]([O-])c2ccccc2[n+]1[O-] | 5.83 | 10.7

Organism: Rattus norvegicus
Assay: Induction of rat liver mitochondria respiration assessed as consumption of oxygen at 1 to 10 uM by polarography
Format: functional
How it was run: (§1)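 Liver mitochondria isolated from a rat anesthetized with isoflurane and decapitated. Oxygen consumption measured polarographically. Compounds tested at 1, 5 and 10 μM, added in 4 μL DMSO. A DMSO-only (4 μL) solvent control was run alongside.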

SMILES | Activity
CC(=O)c1c(C)[n+]([O-])c2ccccc2[n+]1[O-] [MEQUINDOX] | inactive

Organism: Rattus norvegicus
Assay: Induction of rat liver mitochondria respiration assessed as consumption of oxygen by polarography
Format: functional
How it was run: as §1

SMILES | Activity
Cc1c(C(=O)/C=C/c2ccc(Cl)c(Cl)c2)[n+]([O-])c2ccccc2[n+]1[O-] | Dose-dependent effect
